Screens deposited in PubChem BioAssay by several laboratories.
Only some compounds are listed: those with a hit (about 1.9% of all), similar ones and a draw of the others.
Dynein cargo inh = dynein cargo transport inhibition; 3617.4 mouse cells, GR-EGFP nuclear translocation imaging; test concentration mostly 20 µM; stimulated with dexamethasone, 1 µM; active compounds read low; z-score, hits read low; actives 0.47% (n = 220,000);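 active means plate z-score of nuclear minus cytoplasmic receptor signal below a set negative limit, without overly bright fluorescence or cell loss, cut at about -3.5 in these data, passing the limit was not always enough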;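 further: z-score of nuclear minus cytoplasmic ring GR-EGFP intensity difference per well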
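Buffer or medium: tet-free, stripped-serum medium; Also added: dexamethasone, 1.0 µM final; Technique: high-content fluorescence imaging after fixation; Times: 48 h induction, 1 h compound, 30 min dex at 37 °C; Read-out: per-cell GR-EGFP intensity, nucleus versus surrounding cytoplasmic ring, well-averaged.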
p47phox inh = p47phox (human) inhibition; p47phox/p22phox peptide binding, fluorescence polarization, 2 h; inhibition, % at 24.7 µM; actives 0.53% (n = 220,000); AID 1274;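 active means inhibition above about 30%, limit read from the data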
pCIP destab = lowers stability of the mouse p/CIP coactivator protein | actives 0.01% (n = 290,000) | AID 1984 | decrease of EGFP signal, % at 10 µM | F442A p/CIP-EGFP cells, EGFP fluorescence, 16 h;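 active means EGFP signal decrease of at least 30% at 10 µM or well 3 SD below plate mean, unless failing retest; inactive means the rest, including hits failing retest or dose response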
Target sequence (Q05BA5 1-1403): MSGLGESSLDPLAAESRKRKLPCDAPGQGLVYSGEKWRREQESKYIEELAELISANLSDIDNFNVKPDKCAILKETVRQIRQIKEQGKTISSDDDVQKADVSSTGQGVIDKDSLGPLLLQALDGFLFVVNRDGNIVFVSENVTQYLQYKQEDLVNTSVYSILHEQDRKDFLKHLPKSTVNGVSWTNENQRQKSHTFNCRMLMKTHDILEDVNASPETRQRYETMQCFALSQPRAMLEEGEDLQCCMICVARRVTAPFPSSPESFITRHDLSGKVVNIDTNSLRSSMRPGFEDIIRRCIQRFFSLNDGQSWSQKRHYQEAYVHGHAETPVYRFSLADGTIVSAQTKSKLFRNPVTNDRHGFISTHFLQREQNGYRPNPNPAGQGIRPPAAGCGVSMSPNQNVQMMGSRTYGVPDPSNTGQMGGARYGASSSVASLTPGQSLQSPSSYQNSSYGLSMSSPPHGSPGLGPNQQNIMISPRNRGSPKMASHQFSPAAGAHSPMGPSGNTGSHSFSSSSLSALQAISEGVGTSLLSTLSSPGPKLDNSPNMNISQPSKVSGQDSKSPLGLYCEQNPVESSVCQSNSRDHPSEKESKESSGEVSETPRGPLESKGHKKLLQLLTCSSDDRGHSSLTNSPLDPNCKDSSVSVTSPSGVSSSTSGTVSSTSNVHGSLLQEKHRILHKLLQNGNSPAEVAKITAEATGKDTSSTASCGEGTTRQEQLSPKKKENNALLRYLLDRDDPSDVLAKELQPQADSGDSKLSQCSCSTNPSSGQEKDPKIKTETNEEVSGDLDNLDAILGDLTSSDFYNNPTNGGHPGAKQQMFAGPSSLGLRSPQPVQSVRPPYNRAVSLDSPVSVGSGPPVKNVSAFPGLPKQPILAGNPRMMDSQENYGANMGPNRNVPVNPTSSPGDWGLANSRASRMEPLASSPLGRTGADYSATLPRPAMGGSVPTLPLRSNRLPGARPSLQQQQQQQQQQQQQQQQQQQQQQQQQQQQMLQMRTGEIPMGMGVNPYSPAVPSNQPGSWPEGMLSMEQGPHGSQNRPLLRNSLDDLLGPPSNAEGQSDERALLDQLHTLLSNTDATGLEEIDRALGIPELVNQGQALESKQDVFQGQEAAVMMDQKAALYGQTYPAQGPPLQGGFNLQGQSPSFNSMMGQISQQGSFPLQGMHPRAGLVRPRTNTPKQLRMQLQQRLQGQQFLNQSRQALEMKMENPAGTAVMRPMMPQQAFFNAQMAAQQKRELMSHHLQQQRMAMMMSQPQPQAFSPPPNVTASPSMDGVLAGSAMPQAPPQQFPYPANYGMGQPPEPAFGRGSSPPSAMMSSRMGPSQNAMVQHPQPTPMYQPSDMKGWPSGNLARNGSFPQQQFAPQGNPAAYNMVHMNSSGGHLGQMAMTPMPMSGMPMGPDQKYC
RAM network inh = blocks the yeast RAM network; actives 1.8% (n = 190,000); inhibition, % at 50 µM; S. cerevisiae dse1pr::URA3 reporter, 5-FOA growth OD615, 2 d; analog-sensitive cbk1-as2 kinase mutant strain;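 active means inhibition above a set limit, 3 SD over mean compound inhibition, cut at about 8.4% in these data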;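 further: inhibition rescues growth on 5-FOA so higher OD means more RAM inhibition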
RAM efflux-def = RAM network inhibitors in efflux-deficient yeast. shares compounds with RAM network inh. S. cerevisiae efflux-deficient reporter strain, 5-FOA growth OD615, 2 days. max inhibition, %. 1,200 tested, under 10 active. AID 1305; call rule not given here
Large screens that a line does not name were inactive (follow-up assays come after a bar, where shown).

CCOc1ccc(NC(=O)CNC(=O)c2ccc(OC)c(OC)c2)cc1	RAM network inh 8.8
Cc1ccc(-n2c(C)cc(C(=O)COc3c(CO)cc(F)cc3CO)c2C)cc1C	none
COCCNC(=S)N(CCc1c(C)[nH]c2ccc(F)cc12)Cc1cccs1	RAM network inh 12 | RAM efflux-def inactive
COc1ccc(O[C@H]2C=C[C@@H](c3ccccc3)O[C@@H]2CO/N=C(\C)CCC(=O)OC[C@H]2O[C@H](c3ccccc3)C=C[C@@H]2Oc2ccc(OC)cc2)cc1	RAM network inh 25 | RAM efflux-def inactive
O=C(CSc1ccc(Cl)cc1)N1CCN(c2ccc([N+](=O)[O-])cc2Cl)CC1	RAM network inh 14 | RAM efflux-def inactive
COc1ccccc1Cn1c(=S)[nH]c2cc(C(=O)NCC(OC)OC)ccc2c1=O	none (no result: Dynein cargo inh, p47phox inh, RAM network inh)
Cc1cc(C)n(C(=O)CN(C)S(=O)(=O)c2ccc([N+](=O)[O-])cc2)n1	none (no result: Dynein cargo inh, p47phox inh, RAM network inh)
O=C(c1oc2ccccc2c1CSCc1ccccc1)N1CCN(c2ncccn2)CC1	RAM network inh 12 | RAM efflux-def inactive
CN(C)c1ccc(N=Nc2ccccc2C(=O)OCC(=O)NCC2CCCCC2)cc1	RAM network inh 25 | RAM efflux-def inactive
CC(=O)n1cc([C@H]2C=C(C(=O)NCc3ccccc3)O[C@@H](OCCCCO)C2)c2ccccc21	RAM network inh 8.8
CCOc1ccc(N/C=C/C(=O)c2ccc(C)cc2)c([N+](=O)[O-])c1	p47phox inh 37
O=C(C(Sc1ccccc1)c1ccccc1)N1CCN(c2ccccc2F)CC1 (stereo not drawn)	RAM network inh 14 | RAM efflux-def inactive
COc1ccc(OCC(=O)N2CCN(C(=O)c3ccc(F)cc3)CC2)cc1	none (no result: Dynein cargo inh, p47phox inh, RAM network inh)
Cc1ccc(C(=O)O/N=C\c2ccc(N3CCCCC3)c([N+](=O)[O-])c2)cc1	RAM network inh 16 | RAM efflux-def inactive
CN(CC(=O)Nc1cccc(S(=O)(=O)N(C)C)c1)Cc1ccccc1	none (no result: Dynein cargo inh, p47phox inh, RAM network inh)
C[N+]1(CC(=O)Nc2ccccc2Cl)CCN(C(=O)c2cccs2)CC1	p47phox inh 94
O=C(O)/C=C/c1ccc([N+](=O)[O-])o1	none
Cc1ccc(-n2ncc3c(SCc4ccccc4)ncnc32)cc1	RAM network inh 12 | RAM efflux-def inactive
COCCCn1c(SCC(=O)N2CCc3ccccc32)nnc1-c1ccoc1C	none (no result: p47phox inh, pCIP destab, RAM network inh)
Cc1ccc(CNC(=O)C(NS(=O)(=O)c2ccc3nc(C)sc3c2)C(C)C)cc1 (stereo not drawn)	none
COc1ccccc1NC(=O)c1sc2nc(-c3ccco3)ccc2c1N	none
COC(=O)c1sc(SC)c(S(=O)(=O)C(C)C)c1N/N=C(\C#N)C(=O)c1ccccc1	none (no result: RAM network inh)
O=[N+]([O-])c1cc(C2Nc3cccc4cccc(c34)N2)ccc1Cl	RAM network inh 11
COc1ccc(CCN(Cc2cccs2)S(=O)(=O)c2ccc(C(=O)O)cc2)cc1OC	RAM network inh 13 | RAM efflux-def inactive
CCOC(=O)c1cnc(SC)nc1Oc1cccc(NS(=O)(=O)c2ccccc2)c1	none
CC(C)OC(=O)CC(=O)CSc1nc(-c2ccc(F)cc2)cc(-c2ccccc2)c1C#N	RAM network inh 14 | RAM efflux-def inactive
CC(C)(C)[C@@H]1C=C(C(=O)NCc2ccccc2)O[C@H](OCc2ccc(CO)cc2)C1	none (no result: p47phox inh)
COc1cc([N+](=O)[O-])ccc1NC(=O)CCCOc1cc(C)ccc1C	RAM network inh 9.9
COc1ccc(OCC(=O)Nc2cc3c(cc2C(=O)O)OCCCO3)cc1	none (no result: Dynein cargo inh, p47phox inh, RAM network inh)
Cc1ccc(Cc2nnc3n(-c4cccc(C)c4)nc(C(=O)c4ccccc4)n3c2=O)cc1	RAM network inh 15 | RAM efflux-def inactive
O=C(CSc1ccc(Cl)cc1)N1CCN(c2c(Cl)cccc2[N+](=O)[O-])CC1	RAM network inh 17 | RAM efflux-def inactive
CCc1cccc(CC)c1NC(=O)CO/N=C(\C)c1cccs1	none
O=C1ON=C(c2ccccc2)/C1=C/c1ccc(O)cc1	none (no result: Dynein cargo inh, p47phox inh, RAM network inh)
Cc1cc2oc(=O)cc(CN3CCCCC3C)c2cc1Cl (stereo not drawn)	none (no result: Dynein cargo inh, p47phox inh, RAM network inh)
C/C(CCc1oc2ccc(Br)cc2c1-c1ccc(C)o1)=N/O	RAM network inh 11
CCN(C(=O)COC(=O)c1ccc(N2C(=O)c3ccccc3C2=O)cc1)C1CCS(=O)(=O)C1 (stereo not drawn)	none
S=C(NCCc1cccc(Cl)c1)NC1CCCCC1	none (no result: Dynein cargo inh, p47phox inh, RAM network inh)
Cc1ccccc1OCC(=O)OCC(=O)c1ccc(-c2ccccc2)cc1	RAM network inh 14 | RAM efflux-def inactive
